According to article PMC5903480 (Drug Design, Development and Therapy, 2018):

Assays:
[1] = Tolerability: adverse events in healthy male volunteers; type: in vivo, human; conditions: multiple oral doses over 10 days, healthy male subjects
In short: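 Healthy Korean men took the single or combined drugs once daily for 10 days in a 3-period crossover. Monitoring ran throughout and covered vital signs, 12-lead ECG, hematology, blood chemistry, urinalysis and physical examinations. AEs were recorded by symptom, duration, intensity, drug relationship, outcome and seriousness. Counts are subjects (events); frequencies were compared by Fisher's exact test.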

[2] = test system: plasma cholesterol; conditions: in humans; cited from earlier work
[3] = test system: LDL-C; conditions: ezetimibe administered with atorvastatin; cited from earlier work
[4] = Steady-state plasma pharmacokinetics of free and total ezetimibe; type: in vivo, human
In short: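 Ezetimibe 10 mg was given orally once daily for 10 days, alone or with rosuvastatin 20 mg, fasted, in a crossover. EDTA plasma was sampled 0–72 h after the day-10 dose. LC-MS/MS (ezetimibe-d4 internal standard) measured free and total (free plus glucuronide) ezetimibe; LLOQ was 0.2 and 0.5 ng/mL. Analysis was non-compartmental on actual times, with t1/2 as ln(2)/λz. Log-transformed Cmax,ss and AUCτ,ss were compared by ANOVA as geometric mean ratios with 90% CI.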

[5] = test system: LDL-C; conditions: volunteers with hypercholesterolemia, n=8 per group, ezetimibe 10 mg; cited from earlier work
[6] = single-dose 20 mg ezetimibe; cited from earlier work
[7] = healthy subjects, 7 day-dosing, coadministration with rosuvastatin; cited from earlier work
[8] = test system: cholesterol absorption; conditions: rat model; cited from earlier work

SMILES	tolerability [1]	reduction of plasma cholesterol [2]	additional reductions in LDL-C levels [3]	amount of free ezetimibe in the body ([4]; relative to conjugate/total ezetimibe) [%]	90% CI of geometric mean ratio for Cmax,ss of free ezetimibe ([4]; single versus combination treatment, exception to 0.80–1.25)	subjects achieving a 35%–50% reduction of LDL-C [5]	AEs and physical examinations [6]	Cmax,ss of free ezetimibe [6] [ng/mL]	90% CI of AUCmax,ss ratio of free ezetimibe on coadministration [7]	90% CI of Cmax,ss ratio of free ezetimibe on coadministration [7]	cholesterol absorption inhibiting activity (relative potency) [8]
CC(C)c1nc(N(C)S(C)(=O)=O)nc(-c2ccc(F)cc2)c1/C=C/[C@@H](O)C[C@@H](O)CC(=O)O [Rosuvastatin]	well tolerated	–	–	–	–	–	–	–	–	–	–
O=C1[C@H](CC[C@H](O)c2ccc(F)cc2)[C@@H](c2ccc(O)cc2)N1c1ccc(F)cc1 [Ezetimibe]	well tolerated	15%–20%	12%–19%	< 8	1.038–1.346	1 of 8	no AEs or clinically significant changes	5.2	1.094–1.341	0.994–1.285	–
O=C(O)[C@H]1O[C@@H](Oc2ccc([C@@H]3[C@@H](CC[C@H](O)c4ccc(F)cc4)C(=O)N3c3ccc(F)cc3)cc2)[C@H](O)[C@@H](O)[C@@H]1O [ezetimibe glucuronide]	–	–	–	–	–	–	–	–	–	–	more potent than ezetimibe
